Data on eight compounds can be found in ChEMBL document CHEMBL4118251 (J Med Chem, 2018).

A value given as a limit tells only on which side of the number the result lay.

What is called EC50 is the concentration at which the effect is half-maximal.

The target of assay [1] is Glucagon-like peptide 1 receptor (Homo sapiens, UniProt P43220). Kind of assay: Agonist activity at human GLP1R expressed in HEK293 cells assessed as cAMP accumulation after 30 mins by HTRF assay. The assay is classed as functional, cell-based. Background: cAMP levels reflect the balance of adenylyl cyclase and phosphodiesterase activity.
Glucagon-like peptide 1 receptor, sequence (P43220 whole entry): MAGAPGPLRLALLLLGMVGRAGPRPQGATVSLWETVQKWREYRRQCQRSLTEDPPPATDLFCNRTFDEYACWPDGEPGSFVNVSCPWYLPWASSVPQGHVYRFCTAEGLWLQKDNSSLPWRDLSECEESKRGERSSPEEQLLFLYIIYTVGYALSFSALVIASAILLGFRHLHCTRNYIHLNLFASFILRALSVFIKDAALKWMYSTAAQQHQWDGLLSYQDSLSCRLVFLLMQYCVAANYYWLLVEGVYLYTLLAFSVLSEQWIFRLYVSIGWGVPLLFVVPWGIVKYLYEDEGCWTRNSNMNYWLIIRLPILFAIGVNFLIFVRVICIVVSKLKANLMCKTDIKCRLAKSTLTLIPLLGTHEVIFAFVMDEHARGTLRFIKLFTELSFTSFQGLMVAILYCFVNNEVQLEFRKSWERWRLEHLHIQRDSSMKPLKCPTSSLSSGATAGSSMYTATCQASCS
The target of assay [2] is Glucagon receptor (Homo sapiens, UniProt P47871). As to the kind of experiment: Agonist activity at human glucagon receptor expressed in HEK293 cells assessed as cAMP accumulation after 30 mins by HTRF assay. The assay is classed as functional, cell-based.
Glucagon receptor, sequence (P47871 whole entry): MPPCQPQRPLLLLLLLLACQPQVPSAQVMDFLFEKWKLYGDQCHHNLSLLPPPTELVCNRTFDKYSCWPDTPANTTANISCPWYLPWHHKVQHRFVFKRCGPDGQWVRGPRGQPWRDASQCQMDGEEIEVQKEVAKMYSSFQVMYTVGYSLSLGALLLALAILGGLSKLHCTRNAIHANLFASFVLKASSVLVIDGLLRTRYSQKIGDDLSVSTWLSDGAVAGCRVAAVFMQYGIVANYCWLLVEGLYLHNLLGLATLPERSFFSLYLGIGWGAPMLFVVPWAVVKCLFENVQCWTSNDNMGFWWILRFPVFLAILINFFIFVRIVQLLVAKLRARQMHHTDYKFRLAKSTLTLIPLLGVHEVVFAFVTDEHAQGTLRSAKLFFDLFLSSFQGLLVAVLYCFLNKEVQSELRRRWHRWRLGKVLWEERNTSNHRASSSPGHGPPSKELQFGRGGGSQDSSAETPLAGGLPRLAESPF
In assay [3] the target is T1, Gastric inhibitory polypeptide receptor (Homo sapiens, UniProt P48546).
T1 sequence (P48546 whole entry): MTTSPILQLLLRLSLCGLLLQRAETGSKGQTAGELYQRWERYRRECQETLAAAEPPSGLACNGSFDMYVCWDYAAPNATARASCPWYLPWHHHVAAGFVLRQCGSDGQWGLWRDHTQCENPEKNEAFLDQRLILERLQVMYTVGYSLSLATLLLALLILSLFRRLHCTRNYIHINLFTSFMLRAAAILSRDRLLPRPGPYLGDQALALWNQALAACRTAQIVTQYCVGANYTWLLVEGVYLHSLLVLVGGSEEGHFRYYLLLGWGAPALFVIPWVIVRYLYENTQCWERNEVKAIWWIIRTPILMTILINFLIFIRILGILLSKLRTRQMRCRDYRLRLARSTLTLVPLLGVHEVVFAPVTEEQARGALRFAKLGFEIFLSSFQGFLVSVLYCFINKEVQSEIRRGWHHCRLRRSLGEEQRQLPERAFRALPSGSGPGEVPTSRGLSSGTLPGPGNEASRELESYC
Kind of assay: Agonist activity at human GIP receptor expressed in HEK293 cells assessed as cAMP accumulation after 30 mins by HTRF assay. The assay is classed as functional, cell-based.

The species named for assay [4] is Homo sapiens. As to the kind of experiment: Selectivity ratio of EC50 for human GIP receptor expressed in HEK293 cells to EC50 for human GLP1R expressed in HEK293 cells. The assay is classed as cell-based. In outline:
(§1)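 HEK293 lines stably expressing human or monkey receptor were detached with accutase. Cells were resuspended at 400 000 cells/mL in HBSS/20 mM HEPES/0.1% BSA/2 mM IBMX and exposed to peptide for 30 min at room temperature. cAMP was read by HTRF (665/620 nm) after 1 h lysis.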

The nature of assay [5]: Agonist activity at monkey glucagon receptor expressed in HEK293 cells assessed as cAMP accumulation after 30 mins by HTRF assay. The assay is classed as cell-based, Macaca mulatta. In outline: as §1
Assay [6] is described as follows: Agonist activity at monkey GIP receptor expressed in HEK293 cells assessed as cAMP accumulation after 30 mins by HTRF assay. The assay is classed as cell-based, Macaca mulatta. In outline:
as §1

Take `CCCCCCCCCCCCCCCCC(=O)N[C@@H](CCC(=O)NCCCC[C@H](NC(=O)[C@H](CCC(N)=O)NC(=O)[C@H](CCCCN)NC(=O)[C@H](CO)NC(=O)[C@H](CC(C)C)NC(=O)[C@H](CC(=O)O)NC(=O)[C@H](CO)NC(=O)[C@@H](NC(=O)[C@H](Cc1ccccc1)NC(=O)[C@@H](NC(=O)CNC(=O)[C@H](CCC(N)=O)NC(=O)C(C)(C)NC(=O)[C@@H](N)Cc1cnc[nH]1)[C@@H](C)O)[C@@H](C)O)C(=O)N[C@@H](CC(=O)O)C(=O)N[C@@H](CCC(=O)O)C(=O)N[C@@H](CCC(N)=O)C(=O)N[C@@H](CCCNC(=N)N)C(=O)N[C@@H](C)C(=O)N[C@@H](CCCCN)C(=O)N[C@@H](CC(C)C)C(=O)N[C@@H](Cc1ccccc1)C(=O)N[C@H](C(=O)N[C@@H](CCC(=O)O)C(=O)N[C@@H](Cc1c[nH]c2ccccc12)C(=O)N[C@@H](CC(C)C)C(=O)NC(C)(C)C(=O)N[C@@H](C)C(=O)NCC(=O)NCC(=O)N1CCC[C@H]1C(=O)N[C@@H](CO)C(=O)N[C@@H](CO)C(=O)NCC(=O)N[C@@H](C)C(=O)N1CCC[C@H]1C(=O)N1CCC[C@H]1C(=O)N1CCC[C@H]1C(=O)N[C@@H](CO)C(N)=O)[C@@H](C)CC)C(=O)O`: the EC50 in assay [1] stood at 0.0064 nM; in assay [2], 0.0154 nM; in assay [3], 1.16 nM. In addition, the Ratio EC50 in assay [4] was 181.

Regarding `CCCCCCCCCCCCCCCCC(=O)N[C@@H](CCC(=O)N[C@@H](CCC(=O)NCCCC[C@H](NC(=O)[C@H](CCC(N)=O)NC(=O)[C@H](CCCCN)NC(=O)[C@H](CO)NC(=O)[C@H](CC(C)C)NC(=O)[C@H](CC(=O)O)NC(=O)[C@H](CO)NC(=O)[C@@H](NC(=O)[C@H](Cc1ccccc1)NC(=O)[C@@H](NC(=O)CNC(=O)[C@H](CCC(N)=O)NC(=O)C(C)(C)NC(=O)[C@@H](N)Cc1cnc[nH]1)[C@@H](C)O)[C@@H](C)O)C(=O)N[C@@H](CC(=O)O)C(=O)N[C@@H](CCC(=O)O)C(=O)N[C@@H](CCC(N)=O)C(=O)N[C@@H](CCCNC(=N)N)C(=O)N[C@@H](C)C(=O)N[C@@H](CCCCN)C(=O)N[C@@H](CC(C)C)C(=O)N[C@@H](Cc1ccccc1)C(=O)N[C@H](C(=O)N[C@@H](CCC(=O)O)C(=O)N[C@@H](Cc1c[nH]c2ccccc12)C(=O)N[C@@H](CC(C)C)C(=O)N[C@@H](CCCCN)C(=O)N[C@@H](C)C(=O)NCC(=O)NCC(=O)N1CCC[C@H]1C(=O)N[C@@H](CO)C(=O)N[C@@H](CO)C(=O)NCC(=O)N[C@@H](C)C(=O)N1CCC[C@H]1C(=O)N1CCC[C@H]1C(=O)N1CCC[C@H]1C(=O)N[C@@H](CO)C(N)=O)[C@@H](C)CC)C(=O)O)C(=O)O`, the half-maximal effective concentration (EC50) in assay [1] is 0.0022 nM; in assay [2], 0.0044 nM; in assay [3], 0.224 nM.

As for `CCCCCCCCCCCCCCCCC(=O)N[C@@H](CCC(=O)N[C@@H](CCC(=O)NCCCC[C@H](NC(=O)[C@H](CCC(N)=O)NC(=O)[C@H](CCCCN)NC(=O)[C@H](CO)NC(=O)[C@H](CC(C)C)NC(=O)[C@H](CC(=O)O)NC(=O)[C@H](CO)NC(=O)[C@@H](NC(=O)[C@H](Cc1ccccc1)NC(=O)[C@@H](NC(=O)CNC(=O)[C@H](CCC(N)=O)NC(=O)C(C)(C)NC(=O)[C@@H](N)Cc1cnc[nH]1)[C@@H](C)O)[C@@H](C)O)C(=O)N[C@@H](CC(=O)O)C(=O)N[C@@H](CCC(=O)O)C(=O)N[C@@H](CCC(N)=O)C(=O)N[C@@H](CCCNC(=N)N)C(=O)N[C@@H](C)C(=O)N[C@@H](CCCCN)C(=O)N[C@@H](CC(C)C)C(=O)N[C@@H](Cc1ccccc1)C(=O)N[C@H](C(=O)N[C@@H](CCC(=O)O)C(=O)N[C@@H](Cc1c[nH]c2ccccc12)C(=O)N[C@@H](CC(C)C)C(=O)N[C@@H](CC(C)C)C(=O)N[C@@H](C)C(=O)NCC(=O)NCC(=O)N1CCC[C@H]1C(=O)N[C@@H](CO)C(=O)N[C@@H](CO)C(=O)NCC(=O)N[C@@H](C)C(=O)N1CCC[C@H]1C(=O)N1CCC[C@H]1C(=O)N1CCC[C@H]1C(=O)N[C@@H](CO)C(N)=O)[C@@H](C)CC)C(=O)O)C(=O)O`, the values for the EC50 in assay [1], in assay [2] and in assay [3] were 0.0048 nM, 0.0016 nM and 0.189 nM, respectively.

For GLUCAGON, the EC50 was 0.0015 nM in assay [5] (hek293) and greater than 100000 nM in assay [6] (hek293).

`CCCCCCCCCCCCCCCCC(=O)N[C@@H](CCC(=O)N[C@@H](CCC(=O)NCCCC[C@H](NC(=O)[C@H](CCC(N)=O)NC(=O)[C@H](CCCCN)NC(=O)[C@H](CO)NC(=O)[C@H](CC(C)C)NC(=O)[C@H](CC(=O)O)NC(=O)[C@H](CO)NC(=O)[C@@H](NC(=O)[C@H](Cc1ccccc1)NC(=O)[C@@H](NC(=O)CNC(=O)[C@H](CCC(N)=O)NC(=O)C(C)(C)NC(=O)[C@@H](N)Cc1cnc[nH]1)[C@@H](C)O)[C@@H](C)O)C(=O)N[C@@H](CC(=O)O)C(=O)N[C@@H](CCC(=O)O)C(=O)N[C@@H](CCC(N)=O)C(=O)N[C@@H](CCCNC(=N)N)C(=O)N[C@@H](C)C(=O)N[C@@H](CCCCN)C(=O)N[C@@H](CC(C)C)C(=O)N[C@@H](Cc1ccccc1)C(=O)N[C@H](C(=O)N[C@@H](CCC(=O)O)C(=O)N[C@@H](Cc1c[nH]c2ccccc12)C(=O)N[C@@H](CC(C)C)C(=O)N[C@H](C(=O)N[C@@H](C)C(=O)NCC(=O)NCC(=O)N1CCC[C@H]1C(=O)N[C@@H](CO)C(=O)N[C@@H](CO)C(=O)NCC(=O)N[C@@H](C)C(=O)N1CCC[C@H]1C(=O)N1CCC[C@H]1C(=O)N1CCC[C@H]1C(=O)N[C@@H](CO)C(N)=O)[C@@H](C)CC)[C@@H](C)CC)C(=O)O)C(=O)O`: the EC50 in assay [1] was found to be 0.0053 nM; in assay [2] it was 0.0025 nM; in assay [3], 0.0582 nM.

Consider `CCCCCCCCCCCCCCCCCCC(=O)N[C@@H](CCC(=O)NCCCC[C@H](NC(=O)[C@H](CCC(N)=O)NC(=O)[C@H](CCCCN)NC(=O)[C@H](CO)NC(=O)[C@H](CC(C)C)NC(=O)[C@H](CC(=O)O)NC(=O)[C@H](CO)NC(=O)[C@@H](NC(=O)[C@H](Cc1ccccc1)NC(=O)[C@@H](NC(=O)CNC(=O)[C@H](CCC(N)=O)NC(=O)C(C)(C)NC(=O)[C@@H](N)Cc1cnc[nH]1)[C@@H](C)O)[C@@H](C)O)C(=O)N[C@@H](CC(=O)O)C(=O)N[C@@H](CCC(=O)O)C(=O)N[C@@H](CCC(N)=O)C(=O)N[C@@H](CCCNC(=N)N)C(=O)N[C@@H](C)C(=O)N[C@@H](CCCCN)C(=O)N[C@@H](CC(C)C)C(=O)N[C@@H](Cc1ccccc1)C(=O)N[C@H](C(=O)N[C@@H](CCC(=O)O)C(=O)N[C@@H](Cc1c[nH]c2ccccc12)C(=O)N[C@@H](CC(C)C)C(=O)N[C@@H](CCCCN)C(=O)N[C@@H](C)C(=O)NCC(=O)NCC(=O)N1CCC[C@H]1C(=O)N[C@@H](CO)C(=O)N[C@@H](CO)C(=O)NCC(=O)N[C@@H](C)C(=O)N1CCC[C@H]1C(=O)N1CCC[C@H]1C(=O)N1CCC[C@H]1C(=O)N[C@@H](CO)C(N)=O)[C@@H](C)CC)C(=O)O`, for which the values for the EC50 in assay [1], in assay [2] and in assay [3] were 0.0025 nM, 0.0019 nM and 0.0397 nM, respectively.

For the compound `CC[C@H](C)[C@H](NC(=O)[C@H](Cc1ccccc1)NC(=O)[C@H](CCC(=O)O)NC(=O)[C@H](CCCCN)NC(=O)[C@H](C)NC(=O)[C@H](C)NC(=O)[C@H](CCC(N)=O)NC(=O)CNC(=O)[C@H](CCC(=O)O)NC(=O)[C@H](CC(C)C)NC(=O)[C@H](Cc1ccc(O)cc1)NC(=O)[C@H](CO)NC(=O)[C@H](CO)NC(=O)[C@@H](NC(=O)[C@H](CC(=O)O)NC(=O)[C@H](CO)NC(=O)[C@@H](NC(=O)[C@H](Cc1ccccc1)NC(=O)[C@@H](NC(=O)CNC(=O)[C@H](CCC(=O)O)NC(=O)[C@H](C)NC(=O)[C@@H](N)Cc1cnc[nH]1)[C@@H](C)O)[C@@H](C)O)C(C)C)C(=O)N[C@@H](C)C(=O)N[C@@H](Cc1c[nH]c2ccccc12)C(=O)N[C@@H](CC(C)C)C(=O)N[C@H](C(=O)N[C@@H](CCCCN)C(=O)NCC(=O)N[C@@H](CCCNC(=N)N)C(=O)O)C(C)C`, the EC50 in assay [3] was greater than 100000 nM; in assay [5] (Macaca mulatta, HEK293, 0.5 h) it was greater than 100000 nM; in assay [6] (Macaca mulatta, HEK293, 0.5 h), greater than 100000 nM.

For `CCCCCCCCCCCCCCCCC(=O)N[C@@H](CCC(=O)NCCCC[C@H](NC(=O)[C@H](CCC(N)=O)NC(=O)[C@H](CCCCN)NC(=O)[C@H](CO)NC(=O)[C@H](CC(C)C)NC(=O)[C@H](CC(=O)O)NC(=O)[C@H](CO)NC(=O)[C@@H](NC(=O)[C@H](Cc1ccccc1)NC(=O)[C@@H](NC(=O)CNC(=O)[C@H](CCC(N)=O)NC(=O)[C@H](CO)NC(=O)[C@@H](N)Cc1cnc[nH]1)[C@@H](C)O)[C@@H](C)O)C(=O)N[C@@H](CC(=O)O)C(=O)N[C@@H](CO)C(=O)N[C@@H](CCCNC(=N)N)C(=O)N[C@@H](CCCNC(=N)N)C(=O)N[C@@H](C)C(=O)N[C@@H](CCC(N)=O)C(=O)N[C@@H](CC(=O)O)C(=O)N[C@@H](Cc1ccccc1)C(=O)N[C@H](C(=O)N[C@@H](CCC(=O)O)C(=O)N[C@@H](Cc1c[nH]c2ccccc12)C(=O)N[C@@H](CC(C)C)C(=O)N[C@@H](CCCCN)C(=O)N[C@@H](CC(N)=O)C(=O)NCC(=O)NCC(=O)N1CCC[C@H]1C(=O)N[C@@H](CO)C(=O)N[C@@H](CO)C(=O)NCC(=O)N[C@@H](C)C(=O)N1CCC[C@H]1C(=O)N1CCC[C@H]1C(=O)N1CCC[C@H]1C(=O)N[C@@H](CO)C(=O)O)[C@@H](C)CC)C(=O)O`, the results for the EC50 in assay [1], in assay [2] and in assay [3] were 0.0039 nM, 0.0007 nM and 1.21 nM, respectively.
